Experimental data gathered from unrelated publications.
Each line is one published result; the experiments were not run side by side.
Matrix: plasma

c1cnc2ccc(Nc3nc(NC4CC4)c4nc[nH]c4n3)cc2c1
Vd/F (human; oral, 200 mg/m², patients): 267 L

CCNCCCNC/C=C\CNCCCNCC
Vd (human; intravenous, 150 mg, patients, infusion): 1.55 L/kg

COc1ccc([C@@H]2CN(C(=O)[C@@H](O)CO)C[C@@]2(C)[C@@H](C)O)cc1OC1CN(c2ccc(C)cn2)C1
Vd/F (human; oral, 40 mg, single dose, healthy volunteers): 77.7 L

C[C@@]1(c2cc(NC(=O)c3ccc(C#N)cn3)ccc2F)C=CSC(N)=N1
Vd/F (human; oral, 90 mg, single dose): 240 L

CC(C)(Sc1ccncc1-c1ccc(C#N)c2ccccc12)C(=O)O
Vd/F (male human; oral, 40 mg, single dose, fasted, healthy volunteers): 280 L

CO[C@H]1CC[C@H](N2C(=O)CNc3ncc(-c4ccc(C(C)(C)O)nc4)nc32)CC1
Vd/F (human; oral, 30 mg, patients): 195 L

COc1cc(C(=O)NC2CCN(C)CC2)c(F)cc1Nc1ncc(C(F)(F)F)c(Oc2cccc3c2C(=O)N(C)C3)n1
Vd/F (human; oral, 10 mg, multiple doses, once daily, patients): 776 L

Cc1cc(Nc2cc(N3CCN(C)CC3)nc(/C=C/c3ccccc3)n2)n[nH]1
Vd/F (human; oral, 120 mg/m², patients): 2440 L
